Measurements taken from ChEMBL document CHEMBL1131169, “Efficacious, orally bioavailable thrombin inhibitors based on 3-aminopyridinone or 3-aminopyrazinone acetamide peptidomimetic templates” (J Med Chem, 1998).

Key:
Serine protease 1 = Serine protease 1 (Homo sapiens, UniProt P07477); experiment: Inhibitory activity against trypsin was determined
Rattus norvegicus [1] = experiment: In vivo antithrombotic activity was measured after intravenous infusion (at 10 ug/kg/min) in rat FeCl3 arterial thrombosis model; 3/6; type: functional
[2] = in vitro anticoagulant potency (2x APTT) against Human plasma.; type: functional
Prothrombin = Prothrombin (Homo sapiens, UniProt P00734); experiment: Inhibitory activity against thrombin (IIa) was determined
[3] = Final plasma concentration after intravenous infusion; type: ADME, cell-free; details: read-out: Final plasma concentration
Rattus norvegicus [4] = experiment: In vivo antithrombotic activity was measured after intravenous infusion (at 10 ug/kg/min) in rat FeCl3 arterial thrombosis model; 0/6; type: functional
[5] = Half-life in dogs at 1 mg/kg dose upon oral administration; type: ADME, organism-based, Canis lupus familiaris; design: dose 1 mg/kg, route oral; details: dog, in vivo
Outline: (§1)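 Dogs dosed orally at 1 mg/kg, n = 2 per compound. Plasma drug levels were followed over time to give Cmax (μM), tmax (min), elimination t1/2 (min) and AUC (μM·h).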

[6] = time required for maximum concentration in dogs at 1 mg/kg dose upon oral administration; type: ADME, organism-based, Canis lupus familiaris; design: dose 1 mg/kg, route oral; details: dog, in vivo; outline: as §1
[7] = Maximum plasma concentration in dogs at 1 mg/kg dose upon oral administration; type: ADME, organism-based, Canis lupus familiaris; design: dose 1 mg/kg, route oral; details: dog; outline: as §1
[8] = Area under curve(AUC) value of the compound in dogs at 1 mg/kg dose upon oral administration; type: ADME, organism-based, Canis lupus familiaris; design: dose 1 mg/kg, route oral; details: dog, in vivo; outline: as §1
[9] = Final plasma concentration after intravenous infusion at 5 ug/kg/min dose; type: ADME, cell-free; details: 0.005 mg/kg, read-out: Final plasma concentration
Rattus norvegicus [10] = experiment: In vivo antithrombotic activity was measured after intravenous infusion (at 5 ug/kg/min) in rat FeCl3 arterial thrombosis model;1/6; type: functional
Rattus norvegicus [11] = experiment: In vivo antithrombotic activity was measured after intravenous infusion (at 10 ug/kg/min) in rat FeCl3 arterial thrombosis model; 0/9; type: functional
[12] = Area under curve(AUC) value of the compound; type: ADME
[13] = in vitro anticoagulant potency (2x APTT) against rat plasma.; type: functional
[14] = Area under curve(AUC) value of the compound in dogs at 0.5 mg/kg dose upon oral administration; type: ADME, organism-based; design: dose 0.5 mg/kg, route oral; details: dog, in vivo
Outline: (§2)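 Oral dosing at 0.5 mg/kg in dogs (n = 4) with plasma levels followed over time. Reported as Cmax (μM), tmax (min), terminal t1/2 (min) and AUC (μM·h), each given as mean ± spread. The same dogs later received an iv crossover dose at 0.5 mg/kg to estimate oral bioavailability.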

[15] = time required for maximum concentration in dogs at 0.5 mg/kg dose upon oral administration; type: ADME, organism-based, Canis lupus familiaris; design: dose 0.5 mg/kg, route oral; details: dog, in vivo; outline: as §2
[16] = Half-life in dogs at 0.5 mg/kg dose upon oral administration; type: ADME, organism-based, Canis lupus familiaris; design: dose 0.5 mg/kg, route oral; details: dog, in vivo; outline: as §2
Rattus norvegicus [17] = experiment: In vivo antithrombotic activity was measured after intravenous infusion (at 5 ug/kg/min) in rat FeCl3 arterial thrombosis model; 4/6; type: functional
[18] = Maximum plasma concentration in dogs at 0.5 mg/kg dose upon oral administration; type: ADME, organism-based, Canis lupus familiaris; design: dose 0.5 mg/kg, route oral; details: dog; outline: as §2

Sequence of Serine protease 1 (P07477 whole entry, the tested form may be a part): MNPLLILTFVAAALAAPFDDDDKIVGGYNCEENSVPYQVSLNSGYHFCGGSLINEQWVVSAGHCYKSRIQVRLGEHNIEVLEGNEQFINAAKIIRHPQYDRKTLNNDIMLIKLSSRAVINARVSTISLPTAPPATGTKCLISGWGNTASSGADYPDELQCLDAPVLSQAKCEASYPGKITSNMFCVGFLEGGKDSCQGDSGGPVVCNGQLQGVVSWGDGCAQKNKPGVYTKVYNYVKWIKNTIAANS

| SMILES | Ki (Serine protease 1) [µM] | Ki (Prothrombin) [µM] | concentration [3] [nM] | 2x APTT [2] [nM] | also measured |
| --- | --- | --- | --- | --- | --- |
| Cc1cc(N)nc(C)c1CNC(=O)Cn1c(C)cnc(NCCc2ccccc2)c1=O | 1 | 0.00035 | 224 | 420 | Occlusions (Rattus norvegicus [1]): 3 |
| Cc1nc(N)ccc1CNC(=O)Cn1c(C)cnc(N[C@@H](C)Cc2ccccc2)c1=O | 4.8 | 0.022 |  |  |  |
| Cc1cnc(NCCc2ccccc2)c(=O)n1CC(=O)NCc1ccc(N)nc1 | 1.2 | 0.0083 |  | 2100 |  |
| Cc1nc(N)ccc1CNC(=O)Cn1c(C)c(Cl)nc(NCCc2ccccc2)c1=O | 2.1 | 0.007 |  | 5470 |  |
| Cc1nc(N)ccc1CNC(=O)Cn1c(C)cnc(NC(C)(C)Cc2ccccc2)c1=O | 2.6 | 0.024 |  |  |  |
| Cc1nc(N)ccc1CNC(=O)Cn1c(C)cnc(N[C@H](C)Cc2ccccc2)c1=O | 1.5 | 0.00052 | 554 | 350 | Occlusions (Rattus norvegicus [4]): 0; half-life [5]: 2.13 h; Tmax [6]: 0.417 h; Cmax [7]: 600 nM; AUC [8]: 1.85 µM·h |

Now from value to compound, other results behind:

| Ki (Serine protease 1) [µM] | Ki (Prothrombin) [µM] | concentration [3] [nM] | SMILES | 2x APTT [2] [nM] | also measured |
| --- | --- | --- | --- | --- | --- |
| 3.2 | 0.0005 | 586 | Cc1nc(N)ccc1CNC(=O)Cn1c(C)ccc(NS(=O)(=O)Cc2ccccc2)c1=O [L-374087] | 210 | half-life [5]: 2.57 h; concentration [9]: 221 nM; Tmax [6]: 1.25 h; Occlusions (Rattus norvegicus [10]): 1; Occlusions (Rattus norvegicus [11]): 0; AUC [12]: 4.42 µM·h; 2x APTT [13]: 250 nM; Cmax [7]: 990 nM |
| 1.8 | 0.0008 | 445 | Cc1nc(N)ccc1CNC(=O)Cn1c(C)cnc(NCCc2ccccc2)c1=O [L-375378] | 410 | AUC [14]: 11.2 µM·h; Occlusions (Rattus norvegicus [4]): 0; Tmax [15]: 0.875 h; concentration [9]: 238 nM; half-life [16]: 3.85 h; Occlusions (Rattus norvegicus [17]): 4; Cmax [18]: 1960 nM; 2x APTT [13]: 380 nM |
